Activity calls are given as the source filed them. No cut-off for these calls is given here.
What was measured:
[1] = Induction of apoptosis in human NTUB1 cells assessed as increase in JC-1 probe monomers at 25 uM after 24 hrs by flow cytometric analysis; assay type: functional
Procedure, shortened: (§1)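 NTUB1 cells (3×10^5) treated with 10, 25 or 50 µM (10 µM CCCP control), then loaded with 1 µM JC-1 in medium 30 min; washed in PBS, trypsinized, resuspended in PBS/2% BSA; green monomer (R2) and red aggregate (R1) fluorescence by flow cytometry, aggregate/monomer ratio representing membrane potential.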

[2] = Induction of apoptosis in human NTUB1 cells assessed as decrease in JC-1 aggregation at 50 uM after 24 hrs by flow cytometric analysis; assay type: functional; set-up: scale not given: the % may be the effect or the level left; procedure, shortened: as §1
[3] = Cytotoxicity against immortalized human SV-HUC1 cells after 72 hrs by MTT assay; assay type: cell-based; conditions: sv-huc1, 72 h
Procedure, shortened: (§2)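 Cells seeded 1800/well in 96-well plates, preincubated overnight at 37 °C, then exposed to graded concentrations for 72 h at 37 °C (NTUB1, PC3 in RPMI 1640; SV-HUC1 in F12; 10% FBS, 5% CO2). MTT (2 mg/mL) added 3 h, formazan dissolved in DMSO, absorbance 540 nm; viability as percent of control; IC50 by median-effect analysis, mean ± SD.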

[4] = Cell cycle arrest in human NTUB1 cells assessed as accumulation at G1 phase at 50 uM after 24 hrs by propidium iodide staining based flow cytometric analysis (reference value: 50.64%); assay type: functional
Procedure, shortened: (§3)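 8×10^5 NTUB1 cells plated, treated 24 h (alongside 10 µM cisplatin, 1 mM NAC, 50 µM H2O2 controls); harvested by trypsinization, fixed overnight in ice-cold MeOH at −20 °C, stained with 50 µg/mL propidium iodide plus 50 µg/mL RNase A in PBS 30 min at room temperature; cell-cycle phase fractions and sub-G1 (apoptotic) DNA content by FACScan flow cytometry; three independent experiments.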

[5] = Induction of apoptosis in human NTUB1 cells assessed as increase in JC-1 probe monomers at 50 uM after 24 hrs by flow cytometric analysis; assay type: functional; procedure, shortened: as §1
[6] = Cell cycle arrest in human NTUB1 cells assessed as accumulation at subG1 phase after 24 hrs by propidium iodide staining based flow cytometric analysis; assay type: functional; procedure, shortened: as §3
[7] = target: Cellular tumor antigen p53 (Homo sapiens) (UniProt P04637); assay: Increase in p53 phosphorylation in human NTUB1 cells after 24 hrs by Western blot analysis; assay type: cell-based
Procedure, shortened: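 NTUB1 cells exposed 24 h to 0–50 µM (10 µM cisplatin comparator), or to 50 µM with or without 1 mM NAC; lysed in boiled sample buffer, SDS–PAGE, nitrocellulose semi-dry transfer, milk-blocked in TBST, primary antibodies (p-p53 Ser15, p53 DO1, β-actin) overnight at 4 °C, secondary 1 h, ECL detection; triplicate experiments.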

[8] = Cell cycle arrest in human NTUB1 cells assessed as accumulation at G1 phase at 25 uM after 24 hrs by propidium iodide staining based flow cytometric analysis (reference value: 50.64%); assay type: functional; procedure, shortened: as §3
[9] = Cell cycle arrest in human NTUB1 cells assessed as accumulation at subG1 phase at 25 uM after 24 hrs by propidium iodide staining based flow cytometric analysis (reference value: 6.68%); assay type: functional; procedure, shortened: as §3
[10] = Increase in ROS generation in human NTUB1 cells at 25 uM after 24 hrs by H2DCFDA staining based flow cytometeric analysis relative to control; assay type: functional
Procedure, shortened: (§4)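 NTUB1 cells (3×10^5 per 6 cm dish) treated 24 h (20 µM cisplatin and 1 mM NAC controls; medium-only control); 10 µM H2DCFDA added 30 min before harvest; trypsinized, PBS-washed, DCF green fluorescence (525 nm band pass, region M1) measured immediately by flow cytometry; percent change vs control; mean ± SD, n = 3.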

[11] = Induction of apoptosis in human NTUB1 cells assessed as decrease in JC-1 aggregation at 25 uM after 24 hrs by flow cytometric analysis; assay type: functional; set-up: scale not given: the % may be the effect or the level left; procedure, shortened: as §1
[12] = Cytotoxicity against human NTUB1 cells after 72 hrs by MTT assay; assay type: functional, cell-based; conditions: NTUB1, 72 h; procedure, shortened: as §2
[13] = Cell cycle arrest in human NTUB1 cells assessed as accumulation at subG1 phase at 75 uM after 24 hrs by propidium iodide staining based flow cytometric analysis (reference value: 6.68%); assay type: functional; procedure, shortened: as §3
[14] = Induction of apoptosis in human NTUB1 cells assessed as increase in JC-1 probe monomers at 10 uM after 24 hrs by flow cytometric analysis; assay type: functional
Procedure, shortened: (§5)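 NTUB1 bladder carcinoma cells (3 × 10^5) in RPMI 1640 with 10% FBS at 37 °C, 5% CO2, exposed to test agent (10, 25 or 50 µM) with 10 µM CCCP as positive control. Stained 30 min with 1 µM JC-1 in medium, washed, trypsinised, resuspended in PBS/2% BSA. Flow cytometry read green monomer and red aggregate fluorescence; the aggregate/monomer ratio represents membrane potential.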

[15] = Cell cycle arrest in human NTUB1 cells assessed as accumulation at subG1 phase at 50 uM after 24 hrs by propidium iodide staining based flow cytometric analysis (reference value: 6.68%); assay type: functional; procedure, shortened: as §3
PC-3 = assay: Cytotoxicity against human PC3 cells after 72 hrs by MTT assay; assay type: functional, cell-based; procedure, shortened: as §2
[16] = Cell cycle arrest in human NTUB1 cells assessed as accumulation at G2/M phase at 75 uM after 24 hrs by propidium iodide staining based flow cytometric analysis (reference value: 20.37%); assay type: functional; procedure, shortened: as §3
[17] = Cell cycle arrest in human NTUB1 cells assessed as accumulation at S phase at 25 uM after 24 hrs by propidium iodide staining based flow cytometric analysis (reference value: 20.37%); assay type: functional; procedure, shortened: as §3
[18] = Cell cycle arrest in human NTUB1 cells assessed as accumulation at S phase at 75 uM after 24 hrs by propidium iodide staining based flow cytometric analysis (reference value: 20.37%); assay type: functional; procedure, shortened: as §3
[19] = Increase in ROS generation in human NTUB1 cells at 10 uM after 24 hrs by H2DCFDA staining based flow cytometeric analysis relative to control; assay type: functional; procedure, shortened: as §4
[20] = Induction of apoptosis in human NTUB1 cells assessed as decrease in JC-1 aggregation at 10 uM after 24 hrs by flow cytometric analysis; assay type: functional; set-up: scale not given: the % may be the effect or the level left; procedure, shortened: as §5
[21] = Cell cycle arrest in human NTUB1 cells assessed as accumulation at G1 phase at 75 uM after 24 hrs by propidium iodide staining based flow cytometric analysis (reference value: 50.64%); assay type: functional; procedure, shortened: as §3
[22] = Cell cycle arrest in human NTUB1 cells assessed as accumulation at G2/M phase at 25 uM after 24 hrs by propidium iodide staining based flow cytometric analysis (reference value: 20.37%); assay type: functional; procedure, shortened: as §3
NTUB1 = assay: Induction of apoptosis in human NTUB1 cells assessed as activation of caspase 3 at 10 to 50 uM by Western blot analysis; assay type: functional, cell-based
[23] = Cell cycle arrest in human NTUB1 cells assessed as accumulation at S phase at 50 uM after 24 hrs by propidium iodide staining based flow cytometric analysis (reference value: 20.37%); assay type: functional; procedure, shortened: as §3
[24] = Cell cycle arrest in human NTUB1 cells assessed as accumulation at G2/M phase at 50 uM after 24 hrs by propidium iodide staining based flow cytometric analysis (reference value: 20.37%); assay type: functional; procedure, shortened: as §3

Sequence of Cellular tumor antigen p53 (Homo sapiens) (P04637 whole entry, looked up): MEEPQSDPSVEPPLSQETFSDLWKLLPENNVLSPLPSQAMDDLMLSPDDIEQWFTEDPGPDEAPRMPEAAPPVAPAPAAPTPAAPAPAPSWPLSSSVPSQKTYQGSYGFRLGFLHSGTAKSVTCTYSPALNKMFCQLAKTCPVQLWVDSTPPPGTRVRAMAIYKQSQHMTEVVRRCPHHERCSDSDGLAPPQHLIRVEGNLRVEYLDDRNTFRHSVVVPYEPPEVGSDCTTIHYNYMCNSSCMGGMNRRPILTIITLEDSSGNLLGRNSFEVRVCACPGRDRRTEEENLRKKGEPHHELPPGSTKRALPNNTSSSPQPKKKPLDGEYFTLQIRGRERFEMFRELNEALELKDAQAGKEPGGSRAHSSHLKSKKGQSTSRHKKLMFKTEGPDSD

C=C(C)[C@@H]1CC[C@]2(C)[C@H](C(=O)C=C3[C@@H]4C[C@@](C)(C(=O)NC(C)C)CC[C@]4(C)CC[C@]32C)[C@@]1(C)CCC(=O)NC(C)C
Activity [1]: 87.17%
Activity [2]: 44.07%
Activity [3]: Non-toxic
Activity [4]: 35.7%
Activity [5]: 55.65%
Activity [6]: Dose-dependent effect
Activity [7]: Dose-dependent effect
Activity [8]: 49.5%
Activity [9]: 20.4%
Activity [10]: 85.6%
Activity [11]: 12.65%
IC50 [12]: 4.76 µM
Activity [13]: 78.4%
Activity [14]: 94.14%
Activity [15]: 55.7%
Activity (PC-3): Active
Activity [16]: 4%
Activity [17]: 12.7%
Activity [18]: 2.79%
Activity [19]: 66.1%
Activity [20]: 5.45%
Activity [21]: 14.7%
Activity [22]: 12.7%
Activity (NTUB1): inactive
Activity [23]: 3.15%
Activity [24]: 5.22%
